Source: PubChem
INS promoter act: TRM-6 insulin promoter activation. TRM-6 cells (human fetal islet line), insulin promoter eGFP reporter, imaging; plate-scaled: unstimulated 0, stimulated control 100. AID 1296. 130,000 tested, 0.81% active. activation, % at 2 µM;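 active = activation at 2 µM above a set limit, confirmed on inspection of the cell images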;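 note: share of cells whose green reporter signal exceeds an intensity cutoff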
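Material: TRM-6 insulin promoter–eGFP reporter cells. Buffer or medium: Low-glucose (5.5 mM) medium with tamoxifen. Probe or stimulus: tamoxifen at 0.75 µM added at seeding for reporter induction. Times: tamoxifen pre-incubation 15 h overnight, then compound exposure 48 h at 37 °C. Detection: high-content imaging of fixed cells with Hoechst nuclear stain.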
A number is an active result; – = inactive; [ ] = remark or other dose. This excerpt belongs to a sample that is enriched for hits.

SMILES	INS promoter act
O=C(CCN1CCN(S(=O)(=O)c2ccc(Br)cc2)CC1)Nc1ccccc1F	–
COc1ccc(-c2[nH]nc3oc(=O)c(CCO)c(C)c23)cc1	–
COc1ccc(F)cc1S(=O)(=O)NC1CCCC1	83
O=C(/C=C/c1ccc(OCCCF)cc1)NCc1ccc(Cl)cc1	223
CS(=O)(=O)N(CC(=O)Nc1cc(Cl)ccc1Cl)c1ccccc1	–
O=S(=O)(c1ccc(Cl)c(NC(=S)Nc2cccc(O)c2)c1)N1CCOCC1	–
O=C(CN(c1ccccc1)S(=O)(=O)c1ccccc1)N/N=C/c1ccco1	–
O=C(COC(=O)CNS(=O)(=O)c1cccc(Br)c1)NC(=O)Nc1ccc2c(c1)OCCO2	400
CCC(CC)N=C1NS(=O)(=O)c2cc([N+](=O)[O-])ccc21	–
CN(Cc1ccccc1)Cc1nc2c([nH]1)c(=O)n(C)c(=O)n2C	105.3
Cc1cc(C)c(NC(=O)C2CCN(c3cnccn3)CC2)c(C)c1	481.3
COc1cc(NC(=O)Cn2nnc(-c3ccccc3N)n2)cc(OC)c1	–
Cc1ccc(CNC(=O)C2CCCN(S(=O)(=O)c3c(C)noc3C)C2)cc1 (centres undefined)	–
N#Cc1c(C(F)(F)F)cc(C2CC2)[nH]c1=O	–
Cc1ccc(N=Nc2c(N)nn3c(C)cc(C)nc23)cc1	–
CCCC(=O)Nc1ccc(C(=O)N2CCCC2)cc1	–
CC1CCCCC1NC(=S)Nc1ccc(Cl)cc1Cl (centres undefined)	–
COc1cc2cc(CN(Cc3cccs3)C(=S)Nc3cccc(C)c3)c(=O)[nH]c2cc1OC	353.8
CCC1(C)CC(c2nc(-c3ccc(OC)cc3)cs2)CCS1 (centres undefined)	–
CCOC(=O)C1CCN(C(=O)Cn2cc3c(n2)CCC(C)C3)CC1 (centres undefined)	–
COc1cc(CNC2CCCC2)cc(Cl)c1OCc1ccccc1F	–
O=C(O)CCC(=O)NNC(=O)CCC(=O)NCc1ccccc1	–
CC(=O)C1=C(C)Nc2cc(C(F)(F)F)ccc2S1	–
CCN(Cc1ccccc1)C(=O)Cn1c(=O)n(-c2ccc(OC)cc2OC)c(=O)c2c(C)c(C)sc21	–
Cc1ccccc1/C=N/Nc1ccnc2cc(Cl)ccc12	–
SMILES	INS promoter act
Cc1nc(N)c(C#N)c(-c2ccccc2)c1C	–
Cc1ccc(Nc2nc(NCC3CCCO3)nc(N)c2[N+](=O)[O-])cc1C (centres undefined)	–
CC(C)CNC(=O)CO/N=C/c1ccccc1Cl	–
O=C1c2cccc3c(O)ccc(c23)C(=O)N1Cc1ccccc1	233
COc1ccccc1NC(=S)N1CCN(Cc2ccc3c(c2)OCO3)CC1	–
COC(=O)c1ccc(CN2C(=O)NC3(CCCCC3C)C2=O)o1 (centres undefined)	–
O=[N+]([O-])c1ccc(-n2cccc2/C=N/Nc2nc(N3CCCCC3)nc(N3CCCCC3)n2)cc1	–
CCc1ccc(N2C(=O)c3cc(N4CCOCC4)c([N+](=O)[O-])cc3C2=O)cc1	–
O=C(NCCN1CCOCC1)C1CCC(CNS(=O)(=O)c2ccc(Cl)cc2)CC1 (centres undefined)	–
O=C1CC(c2ccccc2)CC(=NCCO)/C1=C(\O)CCCN1C(=O)c2ccccc2C1=O (centres undefined)	–
O=C(COc1ccc([N+](=O)[O-])cc1)Nc1ccncc1	–
CCOC(=O)C1=C(C)Nc2ccccc2N=C1NC(=O)Cc1ccc(Br)cc1	223
CCOCCc1nnc(NC(=O)CSc2ccccc2)s1	–
CC(=O)Nc1ccc(Nc2cc(C)nc3c(-c4ccccc4)cnn23)cc1	–
Cc1ccc(NC(=O)Cc2nnc(SCC(=O)c3ccc(Br)cc3)n2C)cc1Cl	–
O=[N+]([O-])c1ccc(/C=C/C2=NN(c3ccccc3)C(c3ccco3)C2)cc1 (centres undefined)	285[fluoresces]
OC(CN1CCN(c2ccccn2)CC1)Cn1c2ccccc2c2ccccc21 (centres undefined)	–
CCOc1cc(S(=O)(=O)Nc2ccccn2)ccc1F	464
COc1cccc(CC(NC(C)=O)C(=O)NC2CCN(S(=O)(=O)c3ccc4ccccc4c3)CC2)c1 (centres undefined)	–
CC(=O)Nc1cccc(NC(=O)CSc2nnnn2C(C)C)c1	–
CCN(CC(=O)NCCc1ccccc1)S(=O)(=O)c1ccc(Br)cc1	–
Cc1ccc(Oc2ccc(NC(=O)CCC(=O)OCC(=O)c3cccs3)cc2)cc1C	–
CCN(CC)c1ccc(C(=O)N/N=C/c2ccccc2OC(F)F)cc1	–
CSc1nsc(SC)c1C(=O)Nc1ccc(C)cc1	–
COc1ccccc1CNC(=O)C1CCCN(S(C)(=O)=O)C1 (centres undefined)	–
SMILES	INS promoter act
O=C1CSCN1c1ccc(Cl)cc1	–
COc1ccc(NC(=O)CSc2ccc3c4c(cccc24)C(=O)c2ccccc2-3)cc1	–
C/C(=N\n1cnnc1)c1ccccc1	–
Cc1cc(C)n(C2CC(=O)N(c3ccccc3)C2=O)n1 (centres undefined)	–
CC(=O)Nc1ccc(NC(=O)C(C)O/N=C/c2cccc([N+](=O)[O-])c2)cc1 (centres undefined)	–
O=C(N/C(=C\c1cccc([N+](=O)[O-])c1)C(=O)N1CCOCC1)c1ccc([N+](=O)[O-])cc1	–
CCC(=O)Nc1nc(C)c(C(=O)NC2CCCCC2)s1	–
CCN(CC(=O)NC(=O)NC1CCCCC1)Cc1nc2ccccc2c(=O)[nH]1	–
COc1cccc(/C=C/C(=O)c2ccc[nH]2)c1	–
CCOc1nc(NC(=O)NS(=O)(=O)Oc2cccc(Cl)c2)nc(-c2ccccc2)n1	–
COc1ccc(N2CCN(C(CNC(=O)C(C)(C)C)c3cccnc3)CC2)cc1 (centres undefined)	–
CCCn1c(CCC(=O)O)ccc1-c1cccs1	–
CC(=O)Oc1ccc2c(c1)cc(C)n2C	–
Cc1ccc(S(=O)(=O)N2CCN(CC(=O)NC3CCCc4ccccc43)CC2)c(C)c1 (centres undefined)	–
O=C(CN1CCN(S(=O)(=O)c2ccc(Br)cc2)CC1)Nc1ccc(F)cc1F	136
CCOC(=O)c1cc(C(C)(C)C)oc1CNC(=O)c1c(C)oc2c1CCCC2	493.3
COc1cccc(/C=C2\C(=O)C(=O)c3ccccc32)c1	178
COCCCNC(=S)NNC(=O)c1ccccn1	–
NC(=S)NNC(=O)C12CC3CC(CC(C3)C1)C2	–
O=C(NCC1CCCO1)C1c2ccccc2C(=O)N1C1CCCCCCC1 (centres undefined)	–
O=S(=O)(Nc1nc(-c2sccc2Cl)cs1)c1cc(Cl)ccc1Cl	–
CC(=O)OCC1O[C@@H](O[C@@H]2C[C@H]3C(C)(C)[C@H](OC(C)=O)CC[C@]3(C)[C@H]3CC[C@]45C[C@]4(CC[C@H]5[C@@H](C)C[C@@H](O)[C@H](O)C(C)(C)O)[C@@]32C)[C@H](O)[C@@H](O)[C@@H]1O (some centres undefined)	–
COc1ccc(S(=O)(=O)N2CCOCC2)cc1NC(=O)CN1CCC(Cc2ccccc2)CC1	–
CC(=O)c1cnc2cc(-c3cccc(Br)c3)nn2c1C	–
Cc1cc(=O)[nH]c2c(N=Nc3ccc(O)cc3)c(N)nn12	383
Cc1ccc(Nc2ncnc3ccccc23)cc1	421
CCCCn1c(SCC(=O)NNC(=O)c2ccco2)nnc1-c1ccco1	–
CN1CCN(C(=O)c2ccc(N3CCCC3=O)cc2)CC1	–
CCOC(=O)N/N=C/c1ccc(OCCSc2ccc(Cl)cc2)c(OCC)c1	–
